Screens: PubChem, several laboratories
Sampled rows, rich in hits. Any-hit rate of the full collection: about 2.5%.
TRPC4 act: activators of mouse TRPC4 channel, primary screen, Fluo4 calcium, HEK293 TRPC4beta/mu-opioid cells. Short transient receptor potential channel 4 (Mus musculus), Q9QUQ5. Fluo4 calcium fluorescence; active compounds read high. B-score at 10 µM. actives 0.49% (n = 310,000). AID 2237, 2010;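 active means B-score above 5 SD of library B-scores, and initial fluorescence ratio not above library mean plus 5 SD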;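 further: positive B-score marks a calcium rise read as TRPC4 activation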
Target sequence (Q9QUQ5 whole entry, looked up): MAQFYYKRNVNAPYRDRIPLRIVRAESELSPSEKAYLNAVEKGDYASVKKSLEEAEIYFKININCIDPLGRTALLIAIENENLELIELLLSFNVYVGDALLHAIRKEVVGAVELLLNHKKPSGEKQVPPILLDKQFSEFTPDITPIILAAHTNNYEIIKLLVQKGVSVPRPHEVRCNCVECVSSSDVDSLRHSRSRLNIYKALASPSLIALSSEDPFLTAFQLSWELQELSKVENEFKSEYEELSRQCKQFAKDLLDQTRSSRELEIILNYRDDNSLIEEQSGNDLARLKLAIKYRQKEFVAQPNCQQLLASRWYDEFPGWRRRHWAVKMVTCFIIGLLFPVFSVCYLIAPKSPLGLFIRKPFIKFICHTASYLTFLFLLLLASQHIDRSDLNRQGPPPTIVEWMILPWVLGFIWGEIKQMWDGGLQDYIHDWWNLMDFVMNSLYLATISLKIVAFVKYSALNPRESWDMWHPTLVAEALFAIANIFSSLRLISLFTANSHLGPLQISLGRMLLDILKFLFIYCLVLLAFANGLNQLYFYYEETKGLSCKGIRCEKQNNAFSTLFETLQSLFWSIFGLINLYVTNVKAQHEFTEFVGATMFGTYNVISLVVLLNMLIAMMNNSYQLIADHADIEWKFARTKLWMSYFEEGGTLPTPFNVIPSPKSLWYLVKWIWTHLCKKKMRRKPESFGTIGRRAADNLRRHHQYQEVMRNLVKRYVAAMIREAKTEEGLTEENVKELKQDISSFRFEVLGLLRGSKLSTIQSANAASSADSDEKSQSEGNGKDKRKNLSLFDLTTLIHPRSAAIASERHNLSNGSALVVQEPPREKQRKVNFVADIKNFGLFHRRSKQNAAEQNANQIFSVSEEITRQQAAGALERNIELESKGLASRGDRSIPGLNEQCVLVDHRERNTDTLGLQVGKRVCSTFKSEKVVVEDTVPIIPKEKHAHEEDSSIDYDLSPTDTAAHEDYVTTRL
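Assay system – TRPC4beta and mu-opioid receptor HEK293 stable cells · Measured by – Fluo4 fluorescence, kinetic · Schedule – dye loading 45 min room temperature, 110 s kinetic read · Read-out – B-scored integrated calcium fluorescence ratio · Controls – buffer and maximal DAMGO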
TRPC4 potent: positive allosteric modulators of TRPC4, primary screen, cell-based, mouse TRPC4beta, HEK293 mu-opioid, Fluo-4 calcium; AID 2227, 2009; actives 0.42% (n = 310,000); DAMGO EC20, Fluo-4 Ca2+ flux; active compounds read high; B-score at 10 µM; Short transient receptor potential channel 4 (Mus musculus), Q9QUQ5;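 active means B-score of calcium response area above 5 SD of library B-scores, with initial fluorescence ratio within 5 SD of library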;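 further: B-score of integrated fluorescence ratio over time as area under calcium response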
Pemphigus Ab inh: inhibitors of pemphigus antibody binding to DSG3, primary screen, biochemical, bead-based, flow cytometry, scFv-GFP | Desmoglein-3 (Homo sapiens), P32926 | DSG3-coupled beads, scFv-anti-DSG3-GFP binding; active compounds read low | binding (percent of control), % at 10 µM | actives 0.48% (n = 310,000);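 active means binding more than 3 SD below its plate's average and above zero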;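 further: hits lower antibody fragment binding to DSG3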
TRPC6 inh: mouse TRPC6 channel inhibitors, primary screen, cell-based, HEK293, membrane potential dye; Short transient receptor potential channel 6 (Mus musculus), Q61143; ACh-evoked depolarization; active compounds read low; B-score at 10 µM; actives 1.1% (n = 310,000); AID 2553, 2010;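 active means B-score under library mean minus 3 SD, initial fluorescence not abnormally high, positive integrated signal ratio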;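 further: B-score derived from integrated fluorescence ratio over the kinetic read; more negative B-score means stronger inhibition of depolarization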
TRPC4 block: inhibitors of mouse TRPC4 channel, primary screen, Fluo4 calcium, HEK293 TRPC4beta/mu-opioid cells; B-score at 10 µM; actives 0.39% (n = 300,000); Short transient receptor potential channel 4 (Mus musculus), Q9QUQ5; DAMGO-evoked Fluo4 calcium flux; active compounds read low;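 active means B-score over 3 SD under the library average, no early fluorescence shift, positive overall ratio signal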
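Assay system: HEK293 cells with stable TRPC4beta plus mu-opioid receptor expression. Dosing: single dose. Measured by: Fluo4 Ca2+ flux fluorescence. Also added: DAMGO in two steps, submaximal then maximal. Read-out: B score from integrated Fluo4 fluorescence ratio.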
TRPC6 act: mouse TRPC6 channel activators, primary screen, cell-based, HEK293, membrane potential dye; HEK293-TRPC6 membrane potential dye fluorescence; active compounds read high; actives 0.13% (n = 310,000); B-score at 10 µM; AID 2550, 2010;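 active means B-score of the integrated fluorescence ratio above library mean plus 3 SD, and starting fluorescence ratio within library mean plus 5 SD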;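 further: higher score means more depolarization so channel activation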
TRPC4 spec 2: second check of whether TRPC6 inhibitors also affect mouse TRPC4; AID 2776; HEK293 TRPC4/MOR, membrane potential dye fluorescence; channel activated by saturating DAMGO dose; inhibition, % at 10 µM; shares compounds with TRPC6 inh; actives 42% (n = 920);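 active means compounds whose fluorescence signal differed from control wells by over 3 SD, either direction, in both duplicate plates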
TRPC4 spec: mouse TRPC4 modulation by TRPC6 hits, confirmation, selectivity assay for TRPC6 inhibitor project, cell-based, HEK293 TRPC4/mu-opioid, membrane potential dye | shares compounds with TRPC6 inh | membrane potential fluorescence | activity change, negative = inhibition, % at 10 µM | actives 61% (n = 920) | AID 2777, 2010;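 active means rise or fall in signal beyond 3 SD of buffer-only wells in both replicate plates, either sign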;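 further: integrated kinetic ratio of fluorescence range over baseline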
HEK293 MPD ctr 2-1: nonspecific membrane potential effects, parental HEK293, confirmation, counter-screen for TRPC6 inhibitor project, cell-based, second counter screen; actives 31% (n = 920); signal change vs control, % at 10 µM; AID 2779, 2010; shares compounds with TRPC6 inh; parental HEK293 membrane potential dye fluorescence; maximal acetylcholine challenge after compound addition;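 active means membrane potential signal moving either way by over 3 SD of the maximum-effect control, in both duplicate plates, meaning non-specific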
HEK293 MPD ctr-1: membrane potential modulation in parental HEK293, confirmation, counter-screen for TRPC6 inhibitor project, cell-based. shares compounds with TRPC6 inh. parental HEK293 membrane potential dye fluorescence. membrane potential signal change, % at 10 µM. actives 60% (n = 920). AID 2780, 2010;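 active means membrane potential signal shifting up or down by more than 3 SD of buffer-only wells, on both duplicate plates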
HEK293 MPD ctr-2: parental HEK293 membrane potential modulation, confirmation, counter-screen for TRPC6 modulator project, cell-based. shares compounds with TRPC6 inh. membrane potential dye fluorescence. membrane potential signal change, % at 10 µM. actives 51% (n = 2,400);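 active means membrane potential signal moves up or down beyond 5 SD from buffer-only wells, on both duplicate plates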
HEK293 MPD ctr 2-2: second check of TRPC6 modulator effects in parental HEK293 cells. shares compounds with TRPC6 inh. inhibition, % at 10 µM. membrane potential dye fluorescence; after compound, maximal acetylcholine stimulation. actives 14% (n = 2,400);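 active means membrane potential signal drops by more than 5 SD from the mean control signal, in both duplicate plates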;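 further: plate controls were acetylcholine ECmax control wells for no effect and buffer only wells for full effect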
TRPC4 ctr mod: TRPC4 modulation by TRPC6 hit compounds, confirmation, selectivity assay for TRPC6 modulator project, cell-based, HEK293 TRPC4/mu-opioid, membrane potential dye, mouse | membrane potential fluorescence | AID 488927, 2010 | actives 69% (n = 2,400) | shares compounds with TRPC6 inh | percent change from control (negative = decrease, positive = increase), % at 10 µM;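 active means membrane potential signal moved up or down beyond 5 SD of buffer control wells, in both duplicate plates, actives on both sides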;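 further: plate controls were assay buffer wells for no effect and DAMGO maximal-effect wells for full effect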
TRPC4/MOR inh 2: mouse TRPC4 off-target activity of TRPC6 modulators, second screen; shares compounds with TRPC6 inh; HEK293 TRPC4/mu-opioid, membrane potential dye fluorescence; stimulated with maximal-effect DAMGO; inhibition, % at 10 µM; actives 55% (n = 2,400); AID 488928;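 active means drop in membrane potential signal beyond 5 SD of the control wells in both duplicate plates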;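 further: TRPC4 counter screen for TRPC6 hits run under conditions tuned for TRPC6 not TRPC4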
TRPC6 inh conf: mouse TRPC6 channel inhibitors, confirmation, HEK293 cells, membrane potential dye, duplicate; ACh-evoked depolarization; inhibition, % at 10 µM; shares compounds with TRPC6 inh; actives 43% (n = 3,300);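 active means fluorescence ratio falls more than 5 SD below the full-stimulation control mean, in both duplicate runs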;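 further: integrated fluorescence ratio of peak minus minimum over baseline after agonist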
TRPC6 act confirm: mouse TRPC6 channel activators, confirmation, HEK293 cells, membrane potential dye, duplicate | shares compounds with TRPC6 inh | HEK293-TRPC6 membrane potential dye fluorescence, FDSS | activation, % at 10 µM | actives 11% (n = 2,800) | AID 488961, 2010;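 active means ratio signal rise beyond 5 SD above unstimulated control wells' mean, seen in both duplicate runs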;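 further: plate controls were buffer EC0 wells for no effect and acetylcholine ECmax response for full effect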
The depositor's hits bear a star.

COc1ccccc1N1CCN(C2=Nc3cccc4cccc2c34)CC1 was read as TRPC4 act inactive, TRPC4 potent inactive, Pemphigus Ab inh 103, TRPC6 inh -8.7*, TRPC4 block inactive, TRPC6 act inactive, HEK293 MPD ctr-2 -214%*, HEK293 MPD ctr 2-2 79%*, TRPC4 ctr mod -45%*, TRPC4/MOR inh 2 84%*, TRPC6 inh conf 60%* and TRPC6 act confirm inactive.
S=C1N(c2ccccc2)C(c2ccc(Cl)cc2)N2CCCN12 (configuration not stated) was read as TRPC4 act inactive, TRPC4 potent inactive, Pemphigus Ab inh 102, TRPC6 inh -8.7*, TRPC4 block inactive, TRPC6 act inactive, TRPC4 spec 2 inactive, TRPC4 spec inactive, HEK293 MPD ctr 2-1 30%*, HEK293 MPD ctr-1 inactive, TRPC6 inh conf 68%* and TRPC6 act confirm inactive.
Screening O=C(Nc1cccnc1Cl)c1cccs1 returned TRPC4 act inactive, TRPC4 potent inactive, TRPC6 inh -5.1*, TRPC4 block inactive, TRPC6 act inactive, HEK293 MPD ctr-2 inactive, HEK293 MPD ctr 2-2 inactive, TRPC4 ctr mod inactive, TRPC4/MOR inh 2 inactive, TRPC6 inh conf inactive and TRPC6 act confirm inactive.
For O=C(CN1CCCC1)N1c2ccccc2Sc2ccc(Cl)cc21 the results were TRPC4 act inactive, TRPC4 potent inactive, Pemphigus Ab inh 90, TRPC6 inh -5.5*, TRPC4 block inactive, TRPC6 act inactive, HEK293 MPD ctr-2 96%*, HEK293 MPD ctr 2-2 inactive, TRPC4 ctr mod 14%*, TRPC4/MOR inh 2 47%* and TRPC6 inh conf 60%*.
Screening Cc1ccc(Nc2c(-c3ccc(N(C)C)cc3)nc3ncccn23)cc1 returned TRPC4 act inactive, TRPC4 potent inactive, Pemphigus Ab inh 93, TRPC6 inh inactive, TRPC4 block inactive and TRPC6 act inactive.
CC1C(=O)C(C)C(c2cc(Cl)ccc2O)NC1c1cc(Cl)ccc1O (configuration not stated) was read as TRPC4 act inactive, TRPC4 potent inactive, Pemphigus Ab inh 91, TRPC6 inh inactive, TRPC4 block inactive and TRPC6 act inactive.
Screening Cc1cc(-c2nnc(CCC(=O)NC(C)c3ccc(F)cc3)o2)no1 (configuration not stated) returned TRPC4 act inactive, TRPC4 potent inactive, Pemphigus Ab inh 102, TRPC6 inh inactive, TRPC4 block inactive and TRPC6 act inactive.
Screening CCC(=O)c1ccccc1OCCCCn1cncn1 returned TRPC4 act inactive, TRPC4 potent inactive, Pemphigus Ab inh 96, TRPC6 inh inactive, TRPC4 block inactive and TRPC6 act inactive.
For CN1C(=O)c2cccc3c(N(C)C)ccc(c23)C1=O the results were TRPC4 act inactive, TRPC4 potent inactive, Pemphigus Ab inh 112, TRPC6 inh inactive, TRPC4 block inactive, TRPC6 act 19*, HEK293 MPD ctr-2 927%*, HEK293 MPD ctr 2-2 active, TRPC4 ctr mod 144%*, TRPC4/MOR inh 2 58%* and TRPC6 act confirm 234%*.
Screening CC1CCN(CCCCOc2ccc(C(C)(C)C)cc2)CC1 returned TRPC4 act inactive, TRPC4 potent inactive, Pemphigus Ab inh 97, TRPC6 inh inactive, TRPC4 block inactive and TRPC6 act inactive.
`CC(=O)c1ccc(NC(=O)CCS(=O)(=O)c2ccc3c(c2)n(C)c(=O)c(=O)n3C)cc1` gave TRPC4 act inactive, TRPC4 potent inactive, Pemphigus Ab inh 107, TRPC6 inh inactive, TRPC4 block inactive and TRPC6 act inactive.
